For assay [1], the species on record is Rattus norvegicus. The assay is described as follows: Narcotic antagonist activity against an ED80 of morphine in the modified rat tail-flick assay. The assay is classed as functional.
Assay [2] deals with Mus musculus. The assay is described as follows: Analgesic agonist activity in acetic acid induced mouse writhing assay, subcutaneous administration. The following applies: sc. The assay is classed as functional. The procedure, abridged:
(§1)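 Test agents given as solutions: salts in distilled water; free bases dissolved by adding 1 N HCl, then further diluted.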

The subject of assay [3] is Rattus norvegicus. The assay is described as follows: Analgesic agonist activity in heat stimulus rat tail-flick assay on subcutaneous administration. The settings on record: sc. The assay is classed as functional. Put shortly: as §1
The subject of assay [4] is Mus musculus. The assay is described as follows: Compound was tested for the analgesic agonist activity in acetic acid induced mouse writhing assay on subcutaneous administration; Inactive at 28 umol/kg. In kind it is functional, organism-based. Put shortly: as §1
Assay [5] has as its system Rattus norvegicus. The assay is described as follows: Compound was tested for analgesic agonist activity in heat stimulus rat tail-flick assay on subcutaneous administration; Inactive at 25 mg/kg. The assay is classed as functional, organism-based. Details: dose 25 mg/kg. Put shortly: as §1
Assay [6] has as its system Mus musculus. The assay is described as follows: Compound was tested for the analgesic agonist activity in acetic acid induced mouse writhing assay on subcutaneous administration; Inactive at 25 umol/kg. The assay is classed as functional, organism-based. Put shortly: as §1
The test system of assay [7] is Mus musculus. The assay is described as follows: Compound was tested for the analgesic agonist activity in acetic acid induced mouse writhing assay on subcutaneous administration; Inactive at 20 umol/kg. In kind it is functional, organism-based. The procedure, abridged:
as §1

The subject of assay [8] is Rattus norvegicus. The assay is described as follows: Compound was tested for analgesic agonist activity in heat stimulus rat tail-flick assay on subcutaneous administration; Inactive at 25 umol/kg. The assay is classed as functional, organism-based. The procedure, abridged:
as §1

For assay [9], the system named is Mus musculus. The assay is described as follows: Compound was tested for the analgesic agonist activity in acetic acid induced mouse writhing assay on subcutaneous administration; Inactive at 25 umol/kg. The assay is classed as functional, organism-based. Put shortly:
as §1

Assay [10] has as its system Mus musculus. The assay is described as follows: Compound was tested for the analgesic agonist activity in acetic acid induced mouse writhing assay on subcutaneous administration; Inactive at 16 umol/kg. In kind it is functional, organism-based. The procedure, abridged: as §1
Assay [11] concerns Rattus norvegicus. The assay is described as follows: Compound was tested for the analgesic agonist activity in heat stimulus rat tail-flick assay; Inactive at 26 umol/kg. The assay is classed as functional, organism-based. Put shortly:
as §1

The subject of assay [12] is Mus musculus. The assay is described as follows: Compound was tested for the analgesic agonist activity in acetic acid induced mouse writhing assay on subcutaneous administration; Inactive at 26 umol/kg. In kind it is functional, organism-based. The procedure, abridged:
as §1

Assay [13] has as its system Mus musculus. The assay is described as follows: Compound was tested for the analgesic agonist activity in acetic acid induced mouse writhing assay on subcutaneous administration; Inactive at 23 umol/kg. The assay is classed as functional, organism-based. The procedure, abridged: as §1

Molecules are shown by their SMILES. Calls of active or inactive are those of the source. The calls are words filed in the database; no cut-off is given here.

Take `COc1ccc2c3c1O[C@H]1C(=O)C(C)(C)CC4[C@@H](C2)N(CC2CC2)CC[C@@]341` (some centres undefined): the values for the ED50 in [1] and in assay [2] were 6.7 µmol/kg and 5.3 µmol/kg, respectively. Take `COc1ccc2c3c1O[C@H]1[C@H](O)C(C)(C)CC4[C@@H](C2)N(C)CC[C@@]341` (some centres undefined): the ED50 came out at 30.4 µmol/kg in assay [3] and 6.5 µmol/kg in assay [2]. Regarding `COc1ccc2c3c1O[C@H]1[C@H](O)C(C)(C)[C@H](C)C4[C@@H](C2)N(C)CC[C@@]341` (some centres undefined), the ED50 in [3] was determined as 15.6 µmol/kg; in assay [2], 3.8 µmol/kg.

`CC1(C)CC2[C@H]3Cc4ccc(O)c5c4[C@@]2(CCN3CC2CCC2)[C@@H](O5)C1=O` (some centres undefined): the values for the ED50 in assay [1] and in assay [2] were greater than 24 µmol/kg and 2.2 µmol/kg, respectively. With `COc1ccc2c3c1O[C@H]1[C@@H]4OC[C@]4(C)[C@H](C)C4[C@@H](C2)N(C)CC[C@@]341` (some centres undefined), the ED50 was greater than 23 µmol/kg in assay [3] and 1.8 µmol/kg in [2]. In assay [1], `CC1(C)CC2[C@H]3Cc4ccc(O)c5c4[C@@]2(CCN3CC2CC2)[C@@H](O5)C1=O` (some centres undefined) came in with an ED50 of 1.2 µmol/kg. The ED50 result in assay [4] is “inactive”. In the case of `CC[C@@H]1C2[C@H]3Cc4ccc(O)c5c4[C@@]2(CCN3C)[C@@H](O5)C(=O)C1(C)C` (some centres undefined), the ED50 turned out to be 0.62 µmol/kg in assay [3] and 0.6 µmol/kg in assay [2].

In the case of `COc1ccc2c3c1O[C@H]1[C@H](O)C(CO)(CO)CC4[C@@H](C2)N(C)CC[C@@]341` (some centres undefined), the ED50 result in [5] and in assay [6] was “inactive” each time. Take `CC[C@@H]1C2[C@H]3Cc4ccc(OC)c5c4[C@@]2(CCN3C)[C@@H](O5)C(=O)C1(C)C` (some centres undefined): the ED50 in [3] worked out at 13.9 µmol/kg; in assay [2], 4.4 µmol/kg. The matching figures for `COc1ccc2c3c1O[C@H]1C(=O)CC[C@H]4[C@@H](C2)N(C)CC[C@]314` [HYDROCODONE]: 5.2 µmol/kg and 2.4 µmol/kg. For `COc1ccc2c3c1O[C@H]1[C@@H]4OC[C@]4(C)CC4[C@@H](C2)N(C)CC[C@@]341` (some centres undefined), in that order: greater than 30 µmol/kg and 1.9 µmol/kg. As for `C[C@H]1[C@H]2Cc3ccc(O)cc3[C@]1(C)CCN2CC1CC1` [CYCLAZOCINE], the results for the ED50 in [1] and in assay [2] were 0.81 µmol/kg and 0.41 µmol/kg, respectively. Consider `CN1CC[C@]23c4c5ccc(O)c4O[C@H]2C(=O)C(C)(C)CC3[C@H]1C5` (some centres undefined), for which the ED50 in assay [3] was 0.99 µmol/kg; in [2], 0.19 µmol/kg. As to `Oc1ccc2c(c1)[C@@]13CCCC[C@@]1(O)[C@@H](C2)N(CC1CCC1)CC3` [BUTORPHANOL], the values for the ED50 in assay [1] and in [2] were 2 µmol/kg and 0.34 µmol/kg, respectively. The compound `CC[C@@H]1C2[C@H]3Cc4ccc(OC)c5c4[C@@]2(CCN3CC2CC2)[C@@H](O5)C(=O)C1(C)C` (some centres undefined) gave an ED50 in [1] greater than 20 µmol/kg. Also, the ED50 result in assay [7] was “inactive”. `C[C@@H]1C2[C@H]3Cc4ccc(O)c5c4[C@@]2(CCN3CC2CCC2)[C@@H](O5)C(=O)C1(C)C` (some centres undefined): the ED50 in [1] and in assay [2] was greater than 25 µmol/kg throughout. As to `COc1ccc2c3c1O[C@H]1C(=O)C(C)(C)CC4[C@@H](C2)N(C)CC[C@@]341` (some centres undefined), the ED50 in [3] was 9.8 µmol/kg; in assay [2] it was 3.9 µmol/kg.

Regarding `CC[C@@H]1C2[C@H]3Cc4ccc(O)c5c4[C@@]2(CCN3CC2CCC2)[C@@H](O5)C(=O)C1(C)C` (some centres undefined), the ED50 is 2.8 µmol/kg in assay [1] and 18.5 µmol/kg in assay [2].

Compound `COc1ccc2c3c1O[C@H]1[C@@H](O)C(C)(C)CC4[C@@H](C2)N(C)CC[C@@]341` (some centres undefined) came in with an ED50 in assay [2] of 12.7 µmol/kg. For `CC[C@@H]1C2[C@H]3Cc4ccc(OC)c5c4[C@@]2(CCN3C)[C@@H](O5)[C@H](O)C1(CO)CO` (some centres undefined), the ED50 entry in [8] and in [9] was “inactive” in each case. In [1], `CC[C@@H]1C2[C@H]3Cc4ccc(O)c5c4[C@@]2(CCN3CC2CC2)[C@@H](O5)C(=O)C1(C)C` (some centres undefined) had an ED50 of 2.4 µmol/kg. Further, the ED50 result in [10] is “inactive”. In turn, `COc1ccc2c3c1O[C@H]1[C@H](O)C(CO)(CO)[C@H](C)C4[C@@H](C2)N(C)CC[C@@]341` (some centres undefined) came in with an ED50 in assay [2] greater than 26 µmol/kg. Moreover, in [11], the ED50 result is “inactive”. The compound `COc1ccc2c3c1O[C@H]1C(=O)C(C)(C)CC4[C@@H](C2)N(CC2CCC2)CC[C@@]341` (some centres undefined) yielded an ED50 in [1] greater than 26 µmol/kg. Moreover, the ED50 entry in assay [12] is “inactive”. In assay [3], `CN1CC[C@]23c4c5ccc(O)c4O[C@H]2C(=O)CC[C@H]3[C@H]1C5` [HYDROMORPHONE] gave an ED50 of 1.3 µmol/kg. With `COc1ccc2c3c1O[C@H]1[C@@H](O)C=C[C@H]4[C@@H](C2)N(C)CC[C@@]341` [CODEINE], the ED50 in assay [3] came to 75 µmol/kg; in assay [2], 10.3 µmol/kg.

With `COc1ccc2c3c1O[C@H]1C(=O)C(C)(C)[C@H](C)C4[C@@H](C2)N(C)CC[C@@]341` (some centres undefined), the results for the ED50 in assay [3] and in [2] were 4.2 µmol/kg and 2.5 µmol/kg, respectively.

On to `CC[C@@H]1C2[C@H]3Cc4ccc(OC)c5c4[C@@]2(CCN3C)[C@@H](O5)[C@@H]2OC[C@]12C` (some centres undefined), for which the ED50 in assay [3] is greater than 28 µmol/kg; in assay [2], 11.1 µmol/kg. With `COc1ccc2c3c1O[C@H]1C(=O)C(C)(C)[C@H](C)C4[C@@H](C2)N(CC2CC2)CC[C@@]341` (some centres undefined), the figures for the median effective dose (ED50) in assay [1] and in assay [2] were 7.3 µmol/kg and greater than 26 µmol/kg, respectively. Take `CC[C@@H]1C2[C@H]3Cc4ccc(OC)c5c4[C@@]2(CCN3C)[C@@H](O5)[C@H](O)C1(C)C` (some centres undefined): the ED50 in assay [3] is greater than 22 µmol/kg; in assay [2], 21.5 µmol/kg. For the compound `CC[C@@H]1C2[C@H]3Cc4ccc(OC)c5c4[C@@]2(CCN3CC2CCC2)[C@@H](O5)C(=O)C1(C)C` (some centres undefined), the ED50 in [1] and in assay [2] was greater than 23 µmol/kg in each case. Regarding `CC(C)=CCN1CC[C@@]2(C)c3cc(O)ccc3C[C@@H]1[C@@H]2C`, the ED50 in assay [1] amounted to 36.4 µmol/kg; in assay [2], 13 µmol/kg. In turn, `C[C@@H]1C2[C@H]3Cc4ccc(O)c5c4[C@@]2(CCN3CC2CC2)[C@@H](O5)C(=O)C1(C)C` (some centres undefined) displayed an ED50 in [1] of 0.38 µmol/kg. The ED50 entry in assay [13] was “inactive”. For `COc1ccc2c3c1O[C@H]1C(=O)C(C)(C)[C@H](C)C4[C@@H](C2)N(CC2CCC2)CC[C@@]341` (some centres undefined), the ED50 in assay [1] was determined as 4.7 µmol/kg; in assay [2] it was 17.2 µmol/kg.

Source of the values: ChEMBL document CHEMBL1121639, “Analgesic narcotic antagonists. 5. 7,7-Dimethyldihydrocodeinones and 7,7-dimethyldihydromorphinones” (1981).
